Assay results as given in ChEMBL document CHEMBL1629485, “Lead identification of conformationally restricted β-lactam type combretastatin analogues: synthesis, antiproliferative activity and tubulin targeting effects” (Eur J Med Chem, 2010).

Columns and labels:
MDA-MB-231 [1] = test: Cell cycle arrest in estrogen receptor deficient human MDA-MB-231 cells assessed as accumulation at G1 phase at 10 nM after 48 hrs using propidium iodide staining by flow cytometry relative to control; assay type: functional
How it was run: (§1)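 MDA-MB-231 cells in DMEM with 10% FBS and 2 mM L-glutamine, seeded at 18 × 10⁴ cells/mL. Exposed to test agent at the stated final concentration, or to 1% (v/v) ethanol vehicle, for 24, 48 or 72 h. Harvested by scraping and centrifugation, then RNase A treatment and propidium iodide DNA staining for at least 30 min at 37 °C. 10,000 cells per sample read at 488 nm by flow cytometry; mean ± SD of three experiments.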

MDA-MB-231 [2] = test: Cell cycle arrest in estrogen receptor deficient human MDA-MB-231 cells assessed as accumulation at S phase at 1 uM after 24 hrs using propidium iodide staining by flow cytometry relative to control; assay type: functional; how it was run: as §1

## COc1ccc(C2CC(=O)N2c2cc(OC)c(OC)c(OC)c2)cc1O (configuration not stated)
MDA-MB-231 [1]
  Activity: 45.25%
MDA-MB-231 [2]
  Activity: 6.01%
